Assay results from ChEMBL document CHEMBL1135827, “Enhancement of nucleoside cytotoxicity through nucleotide prodrugs” (J Med Chem, 2002).

T1: DNA polymerase alpha catalytic subunit (Homo sapiens, UniProt P09884)
T1 sequence (P09884 whole entry): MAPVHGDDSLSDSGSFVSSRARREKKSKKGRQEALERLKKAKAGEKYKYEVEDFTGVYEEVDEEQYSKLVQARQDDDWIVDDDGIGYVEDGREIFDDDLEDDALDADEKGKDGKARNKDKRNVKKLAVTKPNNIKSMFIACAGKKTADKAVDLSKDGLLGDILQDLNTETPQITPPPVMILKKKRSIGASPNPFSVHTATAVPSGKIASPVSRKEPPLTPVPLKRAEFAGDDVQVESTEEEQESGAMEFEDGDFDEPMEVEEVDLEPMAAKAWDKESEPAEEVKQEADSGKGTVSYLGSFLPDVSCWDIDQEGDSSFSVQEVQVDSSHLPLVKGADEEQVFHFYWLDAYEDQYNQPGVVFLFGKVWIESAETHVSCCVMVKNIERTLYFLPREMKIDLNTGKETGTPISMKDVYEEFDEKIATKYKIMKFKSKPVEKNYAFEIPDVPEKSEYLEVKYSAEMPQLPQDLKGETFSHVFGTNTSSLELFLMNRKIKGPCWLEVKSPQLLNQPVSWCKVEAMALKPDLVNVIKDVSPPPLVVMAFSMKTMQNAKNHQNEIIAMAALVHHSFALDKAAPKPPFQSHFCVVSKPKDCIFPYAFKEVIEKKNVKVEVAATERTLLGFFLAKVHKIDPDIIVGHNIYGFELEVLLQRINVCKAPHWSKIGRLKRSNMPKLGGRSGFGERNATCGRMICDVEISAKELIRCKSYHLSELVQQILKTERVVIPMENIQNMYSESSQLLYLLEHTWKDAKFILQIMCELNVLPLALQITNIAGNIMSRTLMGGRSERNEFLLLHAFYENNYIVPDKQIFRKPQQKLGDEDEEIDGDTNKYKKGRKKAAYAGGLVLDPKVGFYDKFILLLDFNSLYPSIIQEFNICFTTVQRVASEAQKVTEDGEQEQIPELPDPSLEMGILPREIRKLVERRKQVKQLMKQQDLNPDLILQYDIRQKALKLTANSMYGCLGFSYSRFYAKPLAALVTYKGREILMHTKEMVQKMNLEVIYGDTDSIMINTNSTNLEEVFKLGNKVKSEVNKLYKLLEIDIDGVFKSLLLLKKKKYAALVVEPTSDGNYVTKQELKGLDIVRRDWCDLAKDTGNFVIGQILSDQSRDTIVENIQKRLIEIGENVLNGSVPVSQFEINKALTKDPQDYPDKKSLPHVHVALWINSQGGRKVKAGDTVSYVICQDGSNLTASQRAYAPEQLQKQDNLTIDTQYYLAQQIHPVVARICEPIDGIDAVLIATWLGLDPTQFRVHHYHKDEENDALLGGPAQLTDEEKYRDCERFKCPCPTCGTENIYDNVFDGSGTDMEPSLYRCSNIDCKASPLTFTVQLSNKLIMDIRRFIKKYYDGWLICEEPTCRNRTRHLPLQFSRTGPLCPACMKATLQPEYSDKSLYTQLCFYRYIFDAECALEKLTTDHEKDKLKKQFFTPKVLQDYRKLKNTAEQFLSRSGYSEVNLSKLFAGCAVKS

B1: DNA polymerase alpha catalytic subunit (Homo sapiens), P09884 (protein)
chain: T1 sequence (P09884 whole entry)

Columns and labels:
[1] = target: T1, DNA polymerase alpha catalytic subunit; test: Ability to inhibit the incorporation of dATP into DNA by DNA polymerase alpha
How it was run: (§1)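 DNA polymerase α purified 52-fold from CEM cells (specific activity 120 nmol/mg/hr). 50 μL reactions: 50 mM Tris pH 8.0, 1 mg/mL BSA, 10 mM MgCl2, 1 mM DTT, 100 μg/mL activated DNA, 100 μM each dTTP and dCTP, 10 μM [3H]dGTP, dATP 0–100 μM. 1 h at 37 °C; TCA/ethanol-washed glass-fiber filters counted. Ki from slopes of Lineweaver–Burk lines vs inhibitor, three inhibitor concentrations.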

CCRF-CEM [2] = test: Percent control of protein synthesis in CEM cells; assay type: functional, Homo sapiens
How it was run: (§2)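 CEM cells (RPMI 1640, 10% FBS) incubated with 29 μM or 35 μM compound (± 10 μM dCF). [3H]thymidine, [3H]uridine or [3H]leucine added 30 min after drug; samples at 1, 2 and 4 h after label. Acid-precipitable radioactivity measured; RNA taken as total acid-precipitable minus alkali-stable/acid-precipitable (DNA) fraction. Expressed as percent of control; repeated twice.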

CCRF-CEM [3] = test: Percent control of RNA synthesis in CEM cells; assay type: functional, Homo sapiens; how it was run: as §2
CCRF-CEM [4] = test: Percent control of DNA synthesis in CEM cells; assay type: functional, Homo sapiens; how it was run: as §2
[5] = substrate: Nc1ncnc2c1ncn2[C@H]1C[C@H](O)[C@@H](COP(=O)(O)OP(=O)(O)OP(=O)(O)O)O1; test: Km value with DNA polymerase alpha; assay type: functional; how it was run: as §1

Ki [1] | Molecule | Control (CCRF-CEM [2]) | Control (CCRF-CEM [3]) | Control (CCRF-CEM [4]) | Km [5]
156 µM | CC(C)(C)C(=O)OCOP(=O)(OCOC(=O)C(C)(C)C)OC[C@H]1O[C@@H](n2nnc3c(N)ncnc32)C[C@H]1O | 95% | 3% | 11% | 
 | CC(C)(C)C(=O)OCOP(=O)(OCOC(=O)C(C)(C)C)OC[C@H]1O[C@@H](n2nnc3c(N)ncnc32)C[C@H]1O.OC[C@H]1O[C@@H](n2cnc3c2NC=NC[C@H]3O)C[C@@H]1O | 98% | 3% | 11% | 
 | CC(C)(C)C(=O)OCOP(=O)(OCOC(=O)C(C)(C)C)OC[C@H]1O[C@@H](n2c(Br)nc3c(N)ncnc32)C[C@@H]1O | 94% | 14% | 53% | 
 | B1 |  |  |  | 4 µM
